Only a selection was taken, and hits are over-represented in it overall.
HSF1 inh = HSF1 inhibition; 300,000 compounds, 0.77% hits; AID 2098; NIH3T3-HGL HSE-luciferase, MG132-induced, luminescence 8 h; stronger effect = lower value; activity change, negative = inhibition, % at 7.5 µM (by protocol);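 active means more than half of replicate wells show activity change below -50%, luminescence cut by over half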;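 further: luciferase reports HSF-1 transcriptional activity via heat shock element; 0% = median of DMSO wells and -100% = zero luminescence signal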
L major viab = inhibitors of Leishmania major promastigote growth; inhibition, % at 10 µM; 200,000 compounds, 9% hits; Leishmania major promastigotes, resazurin fluorescence viability; in the data active means inhibition above about 50%;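 further: promastigotes grown with compound for 44 hours at 28 °C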
HSF1 activator = increases HSF-1 driven luciferase reporter signal. NIH3T3-HGL HSF-1 luciferase reporter, MG132, 8 h; 100% = twice DMSO control signal. activation, % at 9 µM. 300,000 compounds, 1.7% hits. AID 504408;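 active means mean replicate activation of at least 50% with a set share of replicates each reaching 50%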;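 further: 0% = median of the neutral control wells and 100% = twice that signal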
T cruzi repl = blocks replication of Trypanosoma cruzi | T. cruzi beta-gal in NIH3T3, luminescence, 90 h | AID 1885 | 300,000 compounds, 1.4% hits | inhibition, % (no concentration beside the values);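 active means mean inhibition across valid replicates above about 55%, limit read from the data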;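 further: signal also drops with host cell toxicity which is not excluded here; 0% = plate median of DMSO wells and 100% = zero luminescence signal; higher percent means less beta-gal luminescence so fewer parasites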
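Assay system: NIH/3T3 fibroblasts plus reporter T. cruzi. Amount: NIH/3T3 cells, 5,000 per well. Buffer or medium: DMEM, 2% fetal bovine serum. Doses: compound pinned at 50 nL/well, DMSO. Schedule: ≥90 h infection period, 3 h prior cell attachment. Signal: luminescent β-galactosidase signal after 60 min lysis. Read-out: parasite load inhibition, %.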
Hsp70 act = switches on Hsp70 transcription. AID 1203. HeLa Hsp70 promoter luciferase reporter, luminescence; scaled: vehicle 0, proteasome-inhibitor control 100%. 200,000 compounds, 0.04% hits. activation, % at 10 µM;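 active means activation above the mean across all tested compounds plus 3 SD, cutoff set per campaign, cut at about 5.5% in these data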;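 further: 100% = MG132 at 30 µM as the positive control and 0% = DMSO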
An asterisk follows results filed as active; . = not tested or not shown.

SMILES | HSF1 inh | L major viab | HSF1 activator | T cruzi repl | Hsp70 act
CNC(=O)NC(=O)C(C)OC(=O)CCCSc1nc2ccccc2s1 (configuration not stated) | -7 | 65* | 3 | -10 | 0
Cc1cc(CN2CCCC(CO)(Cc3cccc(Cl)c3)C2)n[nH]1 (configuration not stated) | 8 | 29 | 23 | -7 | 0
Cc1ccc(C(=O)/C=C/c2ccc3c(c2)OCCO3)c(O)c1 | 0 | . | 6 | -9 | .
CC(C)OCCCN1CN(S(=O)(=O)c2cccs2)c2nc3ccccc3nc21 | 3 | . | 4 | -8 | .
Cc1ccc(-n2cc(CN3CCN(Cc4nccn4C)CC3)c(-c3ccc(F)cc3)n2)cc1 | 32 | 16 | 55* | 18 | 0
CCN(c1ccccc1)S(=O)(=O)c1ccc(C(=O)Nc2nnc(-c3ccco3)o2)cc1 | -14 | 99* | -23 | 14 | 0
COc1ccc(N2CCN(c3nc(Nc4ccc(C)c(F)c4)nc(N4CCCC4)n3)CC2)cc1 | 0 | 45 | 0 | 68* | 1
CC(=O)N(CCC1(C(C)C)CCOC(C)(C)C1)C(C)c1cccs1 (configuration not stated) | -8 | . | -1 | 14 | .
O=C(CCN1CCc2ccccc2C1)c1ccc2c(c1)OCCO2 | -2 | 100* | 0 | 23 | 0
O=[N+]([O-])c1ccc(OC/C=C2\Oc3ccc([N+](=O)[O-])cc3C2N2CCOCC2)cc1 (configuration not stated) | 10 | 48 | 5 | 23 | 0
O=C(NCc1ccc2c(c1)OCO2)c1ccccc1Cl | 0 | . | 21 | 23 | .
CCOC(=O)c1c(S(=O)(=O)N2CCN(Cc3ccccc3)CC2)c(C)n(C)c1C | 1 | . | 18 | 12 | .
O=C(Nc1ccc2oc(-c3cccnc3)nc2c1)c1ccc(Br)o1 | 2 | -4 | 4 | 1 | 0
Cn1c(=O)[nH]c(=O)c2c1nc(Br)n2C/C=N/Nc1ccccc1 | -4 | 65* | -5 | 2 | 0
O=C(NC1=NCCS1)C1CC(=O)N(c2ccccc2)C1 (configuration not stated) | -4 | -9 | 0 | 1 | 0
O=C(Nc1ccccc1Cc1ccccc1)c1ccncc1 | 11 | . | 2 | 59* | .
COC(=O)c1cc(NC(=O)C2CC(=O)NC(=NCc3ccc(OC)cc3)S2)cc(C(=O)OC)c1 (configuration not stated) | -5 | -6 | 5 | -3 | 0
CCOC(=O)C1=CN(Cc2ccc(OC)cc2)C=C(C(=O)OCC)C1c1cccs1 | 26 | 100* | 51* | 38 | 0
Cc1ccccc1OCc1nnc(SCc2cc(=O)[nH]c3ccccc23)n1-c1ccccc1 | 6 | 75* | 12 | 21 | 0
NS(=O)(=O)c1ccc(CCNC(=O)c2ccc(C#CC3(O)CCCCC3)cc2)cc1 | -54* | -5 | -54 | -14 | 0
CCCN(CCC)S(=O)(=O)c1ccc(C(=O)Nc2nnc(-c3cc(OC)cc(OC)c3)o2)cc1 | -10 | 100* | -19 | 58* | 0
CCOc1ccccc1NC(=O)COC(=O)C(CC)c1ccccc1 (configuration not stated) | -7 | 0 | 21 | 4 | 0
O=C(Nc1nnc(-c2ccccn2)o1)c1cccc(Cl)c1 | -2 | 51* | 7 | -25 | 0
O=C(CNC(=O)c1ccco1)OCc1cccc(Cl)c1 | -1 | -7 | 3 | -9 | 0
Cn1nnnc1SCc1csc(C2C(C#N)=C(N)OC3=C2C(=O)CCC3)c1 (configuration not stated) | -4 | 2 | -1 | 4 | 0
SMILES | HSF1 inh | L major viab | HSF1 activator | T cruzi repl | Hsp70 act
Cc1ccccc1-c1noc(-c2ccc(O)cc2)n1 | 19 | 6 | 53* | -18 | 0
O=c1ccncn1C1OC(CO)C(O)C1O (configuration not stated) | -11 | . | -11 | . | .
O=C(Nc1nnc(-c2ccccc2Cl)o1)c1ccc(S(=O)(=O)N2CCCCCC2)cc1 | -20 | 99* | -28 | 47 | 0
O=C(NCc1ccco1)c1ccc(N2CCCCC2)c([N+](=O)[O-])c1 | 13 | 63* | 19 | 27 | 0
COc1cc(OC)cc(C(=O)NCCC(=O)NCCc2ccc(OC)c(OC)c2)c1 | 0 | 57* | -7 | -18 | 0
Cc1ccc(S(=O)(=O)NCc2ccccc2)cc1C(=O)NCc1ccccn1 | -1 | . | -2 | 1 | .
CCN(CC1CCCO1)C(=O)c1cc(COc2ccccc2SC)on1 (configuration not stated) | 2 | . | -9 | -13 | .
COc1ccc(-c2c(C)[nH]n3c(=O)c(Cc4ccccc4)c(C)nc23)cc1 | -8 | 81* | 14 | 10 | 0
COC(=O)c1ccc(NC(=O)c2ccc3nc(C)sc3c2)cc1 | -68* | . | -72 | -15 | .
O=C(CSc1nc(-c2cccs2)cc(C(F)(F)F)n1)Nc1cc(OCC(F)(F)C(F)F)cc([N+](=O)[O-])c1 | 0 | 84* | -14 | 14 | 0
CCOC(=O)c1cc(C#N)c(N2CCN(C)CC2)nc1-c1ccccc1 | 1 | 89* | 5 | 57* | 0

Source: PubChem
